The list is not random: actives were taken first. Their share in the collection is about 6.6%.
Jurkat tox 60K: cytotoxicity toward Jurkat cells; Jurkat E6.1 viability, ATP luminescence, 48 h; inhibition, % at 4 µM; 1.2% of 56,000 active;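 active = inhibition above the mean inhibition of all tested compounds plus 3 SD, cut at about 28% in these data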
H69AR inhibit: blocks growth of human H69AR lung tumor cells; H69AR lung tumor viability, ATP luminescence, 72 h; stronger effect = lower value; viability, % at 10 µM; 6% of 85,000 active; AID 598;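 active = viability at or below 40%; inactive = viability above 40%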;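 note: multidrug resistant small cell line overexpressing MRP-1 efflux transporter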
Fibroblast inh: blocks proliferation of human lung fibroblasts | 1.1% of 85,000 active | LL 47 human lung fibroblast viability, ATP luminescence; stronger effect = lower value | AID 719 | viability, % at 10 µM;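 active = viability at or below 50% in the single dose screen; inactive = viability above 50%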;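 note: compound exposure lasted 72 h before the ATP readout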
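Material: Human LL 47 lung fibroblast cells | Input: 1,150 cells/well | Buffer or medium: IMEM plus 15% FBS | Compound dosing: 0.1% DMSO in all compound wells | Times: Overnight cell rest, 72 h compound treatment at 37 °C | Signal: CellTiter-Glo luminescence measuring cellular ATP | Measure: % viability versus median cells-only luminescence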
HUVEC inhibit: inhibitors of human endothelial cell proliferation. HUVEC proliferation, CellTiter-Glo luminescence, 72 h; stronger effect = lower value. viability, % at 10 µM (by protocol). 1.1% of 86,000 active;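 active = viability at or below 30%; inactive = viability above 30%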
Large screens that a line does not name were inactive.

O=C(CN1CCC(n2nnc3cc(F)ccc32)CC1)NCCc1nc2ccccc2[nH]1	none
Cc1coc2c(C)c3oc(=O)c4c(c3cc12)CCCC4	H69AR inhibit 21.3
Cc1ccc(C)c(S(=O)(=O)NCc2ccc(C(=O)N3CCC(Cc4ccccc4)CC3)cc2)c1	H69AR inhibit 36 (no result: Jurkat tox 60K)
COC(=O)C1=C(C)NC2=C(C(=O)CCC2)C1c1ccccn1 (centres undefined)	none
CCn1c(COc2ccc(OC)cc2)nc2ccccc21	none (no result: Jurkat tox 60K)
Cn1cc(C(=O)c2ccc(Cl)cc2Cl)cc1C(=O)N/N=C(\N)COc1ccc(Cl)cc1Cl	H69AR inhibit 18.2 (no result: Jurkat tox 60K)
CCSc1nnc(NC(=O)C2CCCN(S(=O)(=O)c3cnc[nH]3)C2)s1 (centres undefined)	none
CO/N=C\C(=N\Nc1ccc(OC)cc1)C(=O)c1ccccc1	H69AR inhibit 28 (no result: Jurkat tox 60K)
CN1CCN(Cc2cc(COCc3ccccc3)c3cccnc3c2O)CC1	Jurkat tox 60K 36, H69AR inhibit 1.8, Fibroblast inh 2.8
Cc1cc(C)n2nc(SCC(=O)Nc3c(C)nn(-c4ccccc4)c3C)nc2n1	none
O=C(Sc1nnnn1C1CCCCC1)c1cccs1	H69AR inhibit 35 (no result: Fibroblast inh)
CC(=O)c1c(C)[nH]c(C(=O)N2CCN(c3ccc(F)cc3)CC2)c1C	none (no result: Jurkat tox 60K)
CCCCOC(=O)Nc1ccc(C)c(Cl)c1	none (no result: Jurkat tox 60K)
FC(F)(F)c1cc(-c2ccco2)nc(-n2cnc3ccccc32)n1	H69AR inhibit 24.5
CSc1ccccc1NC(=O)COc1ccc(S(=O)(=O)N2CCCC2)cc1	none
CCC(NC(=O)NCCCn1ccnc1)(C(F)(F)F)C(F)(F)F	none
Cc1ccc(-n2c(Cc3cccn3C)nnc2SCC(=O)NCc2ccc3c(c2)OCO3)cc1	none
CCOC(=O)c1ccc2c(c1)nc(COc1ccc3ccccc3c1)n2CC	H69AR inhibit 24.1 (no result: Jurkat tox 60K)
COC1(OC)C(/C=C/c2ccc(Cl)cc2)C(C#N)(C#N)C1(OC)OC (centres undefined)	H69AR inhibit -0.4, HUVEC inhibit 7.0 (no result: Jurkat tox 60K)
O=C(c1ccco1)N1CCN(C(=O)c2cc(-c3ccncc3)nc3ccc(Br)cc23)CC1	H69AR inhibit 39
Cc1ccccc1NCc1ccc(O)c2ncccc12	none (no result: Jurkat tox 60K)
O=C(OCC#CCSc1nnc(-c2cccc3ccccc23)o1)c1cccs1	H69AR inhibit 35
Cc1cccc(N2CCN(C(=O)C3CCN(c4nnc(-n5cccc5)s4)CC3)CC2C)c1 (centres undefined)	none (no result: H69AR inhibit, Fibroblast inh, HUVEC inhibit)
CCCc1ccc(-c2cc(NC(=O)CSc3n[nH]c(N)n3)n(-c3ccccc3)n2)cc1	H69AR inhibit 17, HUVEC inhibit 17 (no result: Jurkat tox 60K)
COc1ccc(CN2CCc3ccccc3C2)c(OC)c1OC	none (no result: Jurkat tox 60K)
COC(=O)c1nc(NC2=NCCCCC2)n[nH]1	H69AR inhibit 39.2 (no result: Fibroblast inh)
COCC(C)NC(=O)C1CC(c2cccc(Br)c2)=NO1 (centres undefined)	none
CN(C(=O)c1ccc(C(=O)N(C)C2CCCCC2)cc1)C1CCCCC1	none (no result: Jurkat tox 60K)
CCOC(=O)c1ccc(N=Cc2nc(-c3ccccc3)oc2OC(C)=O)cc1	H69AR inhibit 19 (no result: Jurkat tox 60K)
COc1ccc(C2/C(=C(\O)c3ccc4c(c3)OCCO4)C(=O)C(=O)N2CCCN(C)C)c(OC)c1 (centres undefined)	none
COc1ccc(-n2c(N)c(C(=O)NCc3ccco3)c3nc4ccccc4nc32)c(OC)c1	H69AR inhibit 32
COc1ccc(CCn2c(N)c(C(=O)NCc3ccco3)c3nc4ccccc4nc32)cc1OC	H69AR inhibit 24
Cc1ccc(-n2c(SCC(=O)Nc3cc(C)on3)nc3c([nH]c4ccccc43)c2=O)cc1	H69AR inhibit 17 (no result: Jurkat tox 60K)
COc1ccc(S(=O)(=O)NCC(=O)N(CC(=O)NCC2CCCO2)c2cc(C)ccc2C)cc1 (centres undefined)	H69AR inhibit 37 (no result: Jurkat tox 60K)
Cc1ccc(CN2C3=NCCCN3c3ccccc32)cc1	none
O=C(Nc1ccccc1NC(=O)NC1CCCCC1)NC1CCCCC1	H69AR inhibit 0.6, HUVEC inhibit 3.6
CCn1cc(C(=O)OCC(=O)Nc2ccc(S(=O)(=O)N3CCCC3)cc2)c(=O)c2ccc(C)nc21	H69AR inhibit 26
O=C(NO)c1ccc(C(=O)N(C2CCCCC2)C2CCCCC2)cc1	H69AR inhibit 13.7
Cc1cc(NC(=O)CC2CCCC2)n(-c2nc3ccccc3[nH]2)n1	H69AR inhibit 29 (no result: Fibroblast inh)
C#CCn1c(=NC(=O)c2cccs2)sc2cccc(OCC)c21	H69AR inhibit 22.6 (no result: Jurkat tox 60K)
Cc1ccc2c(C)nc(Nc3nc(CSc4nnc(C)s4)cc(=O)[nH]3)nc2c1	H69AR inhibit 35, Fibroblast inh 46, HUVEC inhibit 17 (no result: Jurkat tox 60K)
Cc1cc(NC(=O)CSc2nnc3c(C)cc4c(C)ccc(C)c4n23)no1	Jurkat tox 60K 90, H69AR inhibit 26
CCOc1ccccc1-c1nc(C(N)=O)c2[nH]c(=O)n(-c3ccc(F)cc3)c2n1	none
Cc1ccc(Cn2c(SCC(=O)Nc3cc(C)on3)nc3ccccc3c2=O)cc1	H69AR inhibit 17, Fibroblast inh 36
CCOC(=O)c1c(C)c(C(=O)Nc2ccccc2)c(C)n1CC	none
COCCOC(=O)c1[nH]c2c(c1C)C(=O)CC(c1ccc(F)cc1)C2 (centres undefined)	Jurkat tox 60K 75, H69AR inhibit 25
C=CCNC(=O)CCCc1ccccc1	H69AR inhibit 1.4
c1ccc(CCc2ccccc2-c2nc(-c3ccccn3)no2)cc1	H69AR inhibit 34
CC(C)(C)c1nnc2sc(SCCN3C(=O)c4ccccc4C3=O)nn2c1=O	none
O=C(CCSc1nc(-c2ccc3c(c2)OCO3)cc(C(F)(F)F)n1)NCc1ccccc1	H69AR inhibit 23 (no result: Jurkat tox 60K)
CN1C2C=C3C(C#N)=C(N)C(C#N)(C#N)[C@H](c4c(F)cccc4F)[C@H]3C1CC2 (some centres undefined)	H69AR inhibit 18 (no result: Jurkat tox 60K)
O=C(NCCCN1CCc2ccccc2C1)Nc1ccc(Cl)cc1	none (no result: Jurkat tox 60K)
O=C(CSc1nc(-c2ccco2)cc(C(F)(F)F)n1)Nc1ccc2c(c1)CCC2	H69AR inhibit 21
COC(=O)c1sc(N2C(=O)c3oc4ccccc4c(=O)c3C2c2cccs2)nc1C (centres undefined)	none (no result: H69AR inhibit, Fibroblast inh, HUVEC inhibit)
CCn1c(Cc2cccc3ccccc23)nnc1SCC(=O)Nc1nccs1	none (no result: Jurkat tox 60K)
NS(=O)(=O)c1ccc(CCNc2nc(CN3CCOCC3)nc3sc4c(c23)CCC4)cc1	H69AR inhibit 16.4 (no result: Jurkat tox 60K)
Oc1oc(-c2ccco2)nc1C=Nc1ccccc1	none
COc1ccc(CNC(=O)Nc2cccc(C)c2)cc1	none (no result: Fibroblast inh)
O=C(c1ccccc1Nc1ccc(SC(F)F)cc1)N1CCCCCC1	none (no result: Jurkat tox 60K)
Cc1cc(C)c(NC2=NS(=O)(=O)c3ccccc32)c(C)c1	none (no result: Jurkat tox 60K)
C=CCc1cccc2cc(C(=O)N(CC)CC)c(=O)oc12	none
N/C(COc1ccc(F)cc1)=N\NC(=O)c1cccnc1Oc1ccccc1	none (no result: Jurkat tox 60K)
O=C(CSc1nnc2scc(-c3ccccc3)n12)Nc1nsc(-c2ccccc2)n1	H69AR inhibit 38
Cc1nc2ccccc2n1-c1nc(-c2ccco2)cc(C(F)(F)F)n1	none (no result: H69AR inhibit, Fibroblast inh, HUVEC inhibit)
COC(=O)c1ccccc1NC(=O)CSc1nc(-c2ccco2)cc(C(F)(F)F)n1	H69AR inhibit 24
Cc1ccc(C(=O)CC(=O)c2cc(Cl)ccc2O)cc1	H69AR inhibit 5.2, Fibroblast inh 30, HUVEC inhibit 9.4 (no result: Jurkat tox 60K)
CCCCCCOC(=O)C(C#N)c1nc2ccccc2nc1N1CCN(C)CC1 (centres undefined)	H69AR inhibit 3.6, HUVEC inhibit 5.8
C=CCOc1c(OC)cc(Cl)cc1C1NC(=O)NC(C)=C1C(C)=O (centres undefined)	none
